Test results from ChEMBL document CHEMBL5625195, “Identification of novel tetrahydroquinoxaline derived phenyl ureas as modulators of the hepatitis B virus nucleocapsid assembly” (Eur J Med Chem, 2023).
The source made the active and inactive calls. The rule behind the calls is not given here.

Experiments:
[1] = tested on: Hepatitis B virus; assay: Antiviral activity against HBV infected in AML12HBV10 cells assessed as reduction in encapsidated pgRNA at 5 uM after 2 days by Northern blot hybridization; format: functional, organism-based; conditions: time 2.0 day
In short: (§1)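 AML12HBV10 cells were induced by tetracycline withdrawal for 24 h, then mock (DMSO) or compound treated for 48 h, with tetracycline-maintained cells as negative control. Encapsidated pgRNA was detected by Northern blot hybridization, using ribosomal RNA as loading control.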

[2] = tested on: Hepatitis B virus; assay: Antiviral activity against HBV infected in AML12HBV10 cells assessed as reduction in viral DNA replication at 5 uM after 2 days by Northern blot hybridization; format: functional, organism-based; conditions: time 2.0 day
In short: (§2)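 AML12HBV10 cells in 24-well plates were kept with or without tetracycline for 24 h. Tet-maintained cells served as the no-pgRNA negative control. Cells were then mock (DMSO) or compound treated for 48 h. Total viral RNA and encapsidated pgRNA were read by Northern blot with rRNA as loading control. Core protein was read by Western blot (C-terminal 14-residue antibody, β-actin control), capsids by native particle gel assay, and replication intermediates by Southern blot.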

[3] = tested on: Hepatitis B virus; assay: Antiviral activity against HBV infected in AML12HBV10 cells assessed as reduction in encapsidated pgRNA at 2 uM after 2 days by Northern blot hybridization; format: functional, organism-based; conditions: time 2.0 day; in short: as §1
[4] = tested on: Hepatitis B virus; assay: Antiviral activity against HBV infected in AML12HBV10 cells assessed as accumulation of capsid at 5 uM after 2 days by Northern blot hybridization; format: functional, organism-based; conditions: time 2.0 day
In short: (§3)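 AML12HBV10 cells (mouse hepatocyte line carrying tetracycline-inducible, envelope-deficient HBV genome) in 24-well plates. Tetracycline was removed for 24 h before treatment; tetracycline-maintained cells served as negative control. Cells were mock (DMSO) or compound treated for a further 48 h. Intracellular capsids and core-associated DNA were resolved by native agarose gel particle assay.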

[5] = tested on: Hepatitis B virus; assay: Antiviral activity against HBV infected in AML12HBV10 cells assessed as decrease in capsid assembly at 2 uM after 2 days by Northern blot hybridization; format: functional, organism-based; conditions: time 2.0 day; in short: as §3
[6] = tested on: Hepatitis B virus; assay: Antiviral activity against HBV infected in AML12HBV10 cells assessed as reduction in viral DNA replication at 2 uM after 2 days by Northern blot hybridization; format: functional, organism-based; conditions: time 2.0 day; in short: as §2
[7] = tested on: Hepatitis B virus; assay: Antiviral activity against HBV infected in AML12HBV10 cells assessed as change in core protein at 1 uM after 2 days by Northern blot hybridization; format: functional, organism-based; conditions: time 2.0 day; in short: as §2
[8] = tested on: Hepatitis B virus; assay: Antiviral activity against HBV infected in AML12HBV10 cells assessed as change in DNA replication intermediates at 1 uM after 2 days by Northern blot hybridization; format: functional, organism-based; conditions: time 2.0 day; in short: as §2
[9] = tested on: Hepatitis B virus; assay: Antiviral activity against HBV infected in AML12HBV10 cells assessed as change in capsid associated viral DNA at 1 uM after 2 days by Northern blot hybridization; format: functional, organism-based; conditions: time 2.0 day; in short: as §3
[10] = tested on: Hepatitis B virus; assay: Antiviral activity against HBV infected in AML12HBV10 cells assessed as change in encapsidated pgRNA at 1 uM after 2 days by Northern blot hybridization; format: functional, organism-based; conditions: time 2.0 day; in short: as §1
[11] = tested on: Hepatitis B virus; assay: Antiviral activity against HBV infected in AML12HBV10 cells assessed as change in total viral RNA at 1 uM after 2 days by Northern blot hybridization; format: functional, organism-based; conditions: time 2.0 day; in short: as §2
[12] = tested on: Hepatitis B virus; assay: Antiviral activity against HBV infected in AML12HBV10 cells assessed as change in capsids at 1 uM after 2 days by Northern blot hybridization; format: functional, organism-based; conditions: time 2.0 day; in short: as §3
[13] = tested on: Hepatitis B virus; assay: Antiviral activity against HBV infected in AML12HBV10 cells assessed as change in total viral RNA at 1 to 5 uM after 2 days by Northern blot hybridization; format: functional, organism-based; conditions: dose 1-5 µM, time 2.0 day; in short: as §2
[14] = tested on: Hepatitis B virus; assay: Antiviral activity against HBV infected in AML12HBV10 cells assessed as reduction viral replication incubated for 48 hrs; format: functional, organism-based; conditions: AML12HBV10, 48 h
In short: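 AML12HBV10 cells were seeded at 2 x 10^4 per well without tetracycline. After one day, 2-fold serial dilutions (10 μM to 0.08 μM) were applied for 48 h. Lysates were denatured, neutralized and dot-blotted, then hybridized with a 32P-labelled riboprobe specific for HBV minus-strand DNA and read by phosphorimager. EC50 was the concentration reducing HBV DNA by 50%.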

[15] = tested on: Hepatitis B virus; assay: Antiviral activity against HBV infected in AML12HBV10 cells assessed as decrease in encapsidated pgRNA at 1 to 5 uM after 2 days by Northern blot hybridization; format: functional, organism-based; conditions: dose 1-5 µM, time 2.0 day; in short: as §1
[16] = tested on: Hepatitis B virus; assay: Antiviral activity against HBV infected in AML12HBV10 cells assessed as change in core protein at 1 to 5 uM after 2 days by Northern blot hybridization; format: functional, organism-based; conditions: dose 1-5 µM, time 2.0 day; in short: as §2
[17] = tested on: Hepatitis B virus; assay: Antiviral activity against HBV infected in AML12HBV10 cells assessed as decrease in capsid assembly at 1 to 5 uM after 2 days by Northern blot hybridization; format: functional, organism-based; conditions: dose 1-5 µM, time 2.0 day; in short: as §3
[18] = tested on: Hepatitis B virus; assay: Antiviral activity against HBV infected in AML12HBV10 cells assessed as decrease in viral DNA replication at 1 to 5 uM after 2 days by Northern blot hybridization; format: functional, organism-based; conditions: dose 1-5 µM, time 2.0 day; in short: as §2
[19] = tested on: AML12; assay: Cytotoxicity against mouse AML12 cells assessed as reduction in cell viability incubated for 48 hrs by MTT assay; format: toxicity, cell-based; conditions: aml12, 48 h
In short: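 Stable AML12HBV10 hepatocytes (AML12-derived), cultured without tetracycline, were exposed to 2-fold serial dilutions (50 μM to 1.56 μM) for 48 h. Viability was inspected microscopically and quantified by MTT. CC50 was the concentration lowering viability by 50%.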

Question: Which Activity [1] does the source give for `CCC(C)NS(=O)(=O)c1ccc(F)c(C(=O)Nc2ccc(F)c(F)c2)c1` (centres undefined) here?
Answer: Active

Question: What about the Activity [2] of the same compound?
Answer: Active

Question: What does the source list for `COC(=O)C1=C(C)NC(c2ncc(F)cc2F)=N[C@H]1c1ccc(F)cc1Cl`?
Answer: Activity [3]: Active; Activity [4]: Active; Activity [5]: Active; Activity [6]: Active

Question: What does the source list for `C=C1[C@H](CO)[C@@H](O)C[C@@H]1n1cnc2c(=O)[nH]c(N)nc21`?
Answer: Activity [7]: inactive; Activity [8]: Active; Activity [9]: Active; Activity [10]: inactive; Activity [11]: inactive; Activity [12]: inactive

Question: What does the source list for `O=C(Nc1ccc(F)c(Cl)c1)N1CCNc2ccccc21`?
Answer: Activity [13]: inactive; EC50 [14]: 0.51 µM; Activity [15]: Active; Activity [16]: inactive; Activity [17]: Active; Activity [18]: Active; CC50 [19]: > 100 µM
